# Test results reported in ChEMBL document CHEMBL2203144, “Synthesis and evaluation of antimicrobial activity of 4H-pyrimido[2,1-b]benzothiazole, pyrazole and benzylidene derivatives of curcumin” (Eur J Med Chem, 2012).
# Active and inactive are the calls of the source. The rule behind the calls is not given here.
# Legend:
# [1] = Cytotoxicity against human L123 cells after 48 hrs by MTT assay; format: cell-based
# In short: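 MTT assay. 2×10³ cells per well in MEM + 10% FBS, attached 24 h, then treated at 5, 10, 20, 50 and 100 µM/mL for 48 h; controls received medium with 0.2% DMSO. Duplicate treatments. Cells PBS-washed, given MTT (stock 1 mg/mL) for 4 h at 37 °C. Formazan dissolved in DMSO, read at 590 nm. IC50 is the concentration reducing viability by 50%.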
# Aspergillus niger [2] = experiment: Antifungal activity against Aspergillus niger after 72 hrs by broth dilution method; format: functional
# In short: (§1)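 Compounds and fluconazole reference were dissolved in acetone at 120 µM/mL and serially diluted to 20–0.315 µM/mL. 10 µL compound plus 10 µL fungal culture broth added to 150 µL Sabouraud dextrose medium per well. Optical density recorded, then incubated 72 h at 28 °C. MIC95 taken from absence of turbidity. Acetone-at-same-dilution solvent control.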
# Aspergillus flavus [3] = experiment: Antifungal activity against Aspergillus flavus after 72 hrs by broth dilution method; format: functional; in short: as §1
# Escherichia coli = experiment: Antibacterial activity against Escherichia coli ATCC 35218 after 24 hrs by broth microdilution method; format: functional
# In short: (§2)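 Microwell broth dilution in brain heart infusion broth (nutrient broth adjusted to pH 7.0). Inoculum from 16 h cultures, adjusted to 0.5 McFarland (1.5 × 10⁸ CFU/mL). 10 µL compound (serial dilutions 20 down to 0.625 or 0.312 µM/mL) plus 10 µL culture added to 150 µL broth. Incubated 24 h at 37 °C. MIC95 is the lowest concentration with no turbidity. Ciprofloxacin reference; inoculum and broth controls.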
# Aspergillus fumigatus [4] = experiment: Antifungal activity against Aspergillus fumigatus after 72 hrs by agar disk diffusion method; format: functional
# In short: (§3)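 Sterile filter-paper discs dipped in the acetone dilutions of compound (20–0.315 µM/mL), then dried to remove acetone. Sabouraud dextrose agar plates spread with 1 mL fungal culture. Discs placed aseptically; one drug-free disc served as growth control; fluconazole reference. Plates incubated upright 72 h at 28 °C. Zone of inhibition measured in mm with a scale.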
# Aspergillus flavus [5] = experiment: Antifungal activity against Aspergillus flavus after 72 hrs by agar disk diffusion method; format: functional; in short: as §3
# Pseudomonas aeruginosa = experiment: Antibacterial activity against Pseudomonas aeruginosa ATCC 23564 after 24 hrs by broth microdilution method; format: functional; in short: as §2
# Providencia rettgeri = experiment: Antibacterial activity against Providencia rettgeri DRDE after 24 hrs by broth microdilution method; format: functional; in short: as §2
# Bacillus cereus = experiment: Antibacterial activity against Bacillus cereus MTCC 7350 after 24 hrs by broth microdilution method; format: functional; in short: as §2
# Aspergillus niger [6] = experiment: Antifungal activity against Aspergillus niger after 72 hrs by agar disk diffusion method; format: functional; in short: as §3
# Aspergillus fumigatus [7] = experiment: Antifungal activity against Aspergillus fumigatus after 72 hrs by broth dilution method; format: functional; in short: as §1
# Staphylococcus aureus = experiment: Antibacterial activity against Staphylococcus aureus ATCC 11632 after 24 hrs by broth microdilution method; format: functional; in short: as §2
# Salmonella typhi = experiment: Antibacterial activity against Salmonella typhi ATCC 15499 after 24 hrs by broth microdilution method; format: functional, Salmonella enterica subsp. enterica serovar Typhi
# In short: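 Broth microdilution in brain heart infusion broth in microwells. Inoculum was prepared from 16 h cultures adjusted to the 0.5 McFarland standard (1.5 × 10⁸ CFU/mL). Compounds were serially diluted from 20 down to 0.625 µM/mL and added to the broth, followed by the bacterial culture. Plates were incubated 24 h at 37 °C, with optical density read. MIC95 was the lowest concentration giving no turbidity. Inoculum and broth controls were included.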
# [8] = Salmonella enterica subsp. enterica serovar Typhi
Compound,IC50 [1],MIC95 (Aspergillus niger [2]),MIC95 (Aspergillus flavus [3]),MIC95 (Escherichia coli),inhibition zone (IZ) (Aspergillus fumigatus [4]),inhibition zone (IZ) (Aspergillus flavus [5]),MIC95 (Pseudomonas aeruginosa),MIC95 (Providencia rettgeri),MIC95 (Bacillus cereus),inhibition zone (IZ) (Aspergillus niger [6]),MIC95 (Aspergillus fumigatus [7]),MIC95 (Staphylococcus aureus),MIC95 (Salmonella typhi),MIC95 (Salmonella typhi; [8])
COc1cc(/C=C/c2cc(/C=C/c3ccc(O)c(OC)c3)n(-c3ccc([N+](=O)[O-])cc3[N+](=O)[O-])n2)ccc1O,> 100 uM/ml,2.5 uM/ml,1.25 uM/ml,inactive,inactive,20 mm,inactive,inactive,1.25 uM/ml,17 mm,inactive,1.25 uM/ml,2.5 uM/ml,
COc1cc(/C=C/C(=O)C(=Cc2ccc(N(C)C)cc2)C(=O)/C=C/c2ccc(O)c(OC)c2)ccc1O,> 100 uM/ml,5 uM/ml,inactive,inactive,20 mm,inactive,1.25 uM/ml,inactive,0.625 uM/ml,15 mm,1.25 uM/ml,5 uM/ml,2.5 uM/ml,
COc1cc(/C=C/C(=O)C2=C(/C=C/c3ccc(O)c(OC)c3)N=C3Sc4ccccc4N3C2c2c(Cl)cccc2Cl)ccc1O (configuration not stated),> 100 uM/ml,inactive,inactive,20 uM/ml,inactive,inactive,20 uM/ml,10 uM/ml,5 uM/ml,inactive,inactive,inactive,,inactive
COc1cc(/C=C/C(=O)C2=C(/C=C/c3ccc(O)c(OC)c3)N=C3Sc4ccccc4N3C2c2ccccc2O)ccc1O (configuration not stated),50 uM/ml,inactive,inactive,inactive,inactive,inactive,20 uM/ml,inactive,5 uM/ml,inactive,inactive,20 uM/ml,,inactive
